# Measured values from ChEMBL document CHEMBL4130635, “2,4-Diaminoquinazolines as Dual Toll-like Receptor (TLR) 7/8 Modulators for the Treatment of Hepatitis B Virus” (J Med Chem, 2018).
# Calls of active or inactive are those of the source. The rule behind the calls is not given here.
# Key:
# [1] = tested on: Liver; experiment: Upregulation of IP-10 mRNA expression levels in C57BL/6J mouse liver at 10 mg/kg, po by RT-qPCR analysis (reference value: 1); format: functional
# [2] = tested on: Plasma; experiment: Induction of IFNalpha levels in C57BL/6J mouse plasma at 3 mg/kg, po by ELISA; format: functional
# [3] = tested on: Plasma; experiment: Anti-inflammatory activity in C57BL/6J mouse plasma assessed as IL-10 levels at 1 mg/kg, po by multiplex assay (reference value: 120 pg/ml); format: functional
# Procedure, shortened: (§1)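 Single oral gavage in 20% HP-β-CD to healthy C57BL/6 mice, groups of 15 at 0.3, 1, 3, 10 or 30 mg/kg. Three mice per group sacrificed at 0.5, 1, 2, 4 or 7 h. Plasma and liver cytokines by multiplex, maximum level reported, rounded to nearest multiple of 5.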
# [4] = tested on: Liver; experiment: Anti-inflammatory activity in C57BL/6J mouse liver assessed as IL-10 levels at 10 mg/kg, po by multiplex assay (reference value: 2 pg/g); format: functional; procedure, shortened: as §1
# [5] = tested on: Cynomolgus monkey; experiment: Plasma concentration in cynomolgus monkey at 1 mg/kg, po by LC-MS analysis; format: ADME, organism-based, Macaca fascicularis; conditions: in vivo
# [6] = tested on: Liver; experiment: Effect on cytokine profile in C57BL/6J mouse liver assessed as IFNgamma levels at 10 mg/kg, po by multiplex assay; format: functional; procedure, shortened: as §1
# [7] = target: T1, TLR7 and TLR8 (Homo sapiens) (UniProt Q9NYK1+Q9NR97); experiment: Agonist activity at TLR7/8 in human PBMCs co-cultured with primary human hepatocytes infected with HBV genotype C for 12 days assessed as increase in IFNgamma levels up to 5 uM measured after 42 days
# T1 sequence (Q9NR97 whole entry, looked up, one chain of several): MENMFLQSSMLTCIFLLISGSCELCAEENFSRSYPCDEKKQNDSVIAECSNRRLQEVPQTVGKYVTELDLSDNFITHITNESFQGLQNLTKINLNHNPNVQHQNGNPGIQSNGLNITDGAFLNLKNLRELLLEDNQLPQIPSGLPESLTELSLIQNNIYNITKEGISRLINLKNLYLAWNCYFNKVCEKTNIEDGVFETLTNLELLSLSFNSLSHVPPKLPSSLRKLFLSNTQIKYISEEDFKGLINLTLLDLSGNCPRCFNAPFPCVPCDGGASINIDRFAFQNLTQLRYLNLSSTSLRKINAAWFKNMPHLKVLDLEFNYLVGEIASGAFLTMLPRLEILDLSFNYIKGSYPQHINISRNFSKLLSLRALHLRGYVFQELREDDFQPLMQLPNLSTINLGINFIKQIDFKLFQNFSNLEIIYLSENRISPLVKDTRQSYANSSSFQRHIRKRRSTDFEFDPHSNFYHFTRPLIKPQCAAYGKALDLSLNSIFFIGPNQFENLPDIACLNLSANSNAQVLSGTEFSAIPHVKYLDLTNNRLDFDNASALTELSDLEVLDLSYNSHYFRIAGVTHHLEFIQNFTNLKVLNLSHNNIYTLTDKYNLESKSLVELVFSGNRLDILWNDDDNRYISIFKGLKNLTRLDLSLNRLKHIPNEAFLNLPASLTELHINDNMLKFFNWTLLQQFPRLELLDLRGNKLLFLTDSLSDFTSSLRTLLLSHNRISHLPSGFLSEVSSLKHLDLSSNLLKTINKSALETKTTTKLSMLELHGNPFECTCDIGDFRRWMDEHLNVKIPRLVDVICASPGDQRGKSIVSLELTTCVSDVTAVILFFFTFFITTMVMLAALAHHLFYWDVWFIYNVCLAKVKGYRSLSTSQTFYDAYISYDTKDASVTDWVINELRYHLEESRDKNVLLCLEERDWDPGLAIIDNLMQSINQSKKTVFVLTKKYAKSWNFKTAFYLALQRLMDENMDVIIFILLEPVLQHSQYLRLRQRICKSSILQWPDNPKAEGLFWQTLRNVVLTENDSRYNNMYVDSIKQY
# [8] = target: T2, Toll-like receptor 7 (Homo sapiens) (UniProt Q9NYK1); experiment: Agonist activity at TLR7 in human PBMC assessed as suppression of HCV replicon replication in human HuH7 luc/neo cells harboring RNA encoding bicistronic expression construct comprising wild type HCV type 1b NS3-NS5B regions exposed to conditioned media from compound treated PBMCs after 24 hrs by luciferase reporter gene assay; format: cell-based
# T2 sequence (whole entry): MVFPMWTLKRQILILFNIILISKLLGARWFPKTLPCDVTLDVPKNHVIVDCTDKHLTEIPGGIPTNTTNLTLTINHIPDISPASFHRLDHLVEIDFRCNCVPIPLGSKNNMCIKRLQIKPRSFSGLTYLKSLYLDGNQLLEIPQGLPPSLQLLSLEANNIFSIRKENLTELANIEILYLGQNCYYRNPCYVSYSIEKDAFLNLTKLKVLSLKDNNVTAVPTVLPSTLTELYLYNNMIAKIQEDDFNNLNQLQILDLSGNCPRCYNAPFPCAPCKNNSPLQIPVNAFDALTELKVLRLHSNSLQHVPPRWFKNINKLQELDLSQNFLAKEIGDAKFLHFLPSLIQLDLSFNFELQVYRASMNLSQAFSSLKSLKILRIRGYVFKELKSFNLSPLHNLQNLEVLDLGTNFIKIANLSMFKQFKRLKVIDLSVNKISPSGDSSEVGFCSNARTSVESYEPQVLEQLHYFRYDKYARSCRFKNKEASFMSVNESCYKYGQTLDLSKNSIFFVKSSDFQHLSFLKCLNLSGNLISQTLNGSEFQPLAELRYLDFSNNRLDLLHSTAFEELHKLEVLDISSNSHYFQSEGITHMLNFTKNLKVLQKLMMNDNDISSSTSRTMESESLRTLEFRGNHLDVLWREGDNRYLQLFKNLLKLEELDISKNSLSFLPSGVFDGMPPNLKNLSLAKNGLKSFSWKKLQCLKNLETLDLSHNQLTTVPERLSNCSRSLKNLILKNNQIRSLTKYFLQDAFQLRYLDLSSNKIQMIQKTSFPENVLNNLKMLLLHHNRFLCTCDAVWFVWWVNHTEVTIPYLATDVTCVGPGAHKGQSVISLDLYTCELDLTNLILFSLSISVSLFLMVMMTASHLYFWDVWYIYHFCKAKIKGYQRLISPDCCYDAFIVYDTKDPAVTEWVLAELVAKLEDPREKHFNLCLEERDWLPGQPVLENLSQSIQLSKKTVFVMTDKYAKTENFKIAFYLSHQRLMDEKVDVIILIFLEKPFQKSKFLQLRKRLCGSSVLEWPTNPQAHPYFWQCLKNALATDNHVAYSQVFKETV
# Procedure, shortened: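 Human PBMCs were incubated with compound. Their medium was then transferred onto an HCV replicon system, so the antiviral read-out reflects interferon and cytokines the PBMCs induced. Values are reported as lowest effective concentration (LEC), averaged when determined in two or more independent experiments.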
# [9] = tested on: Plasma; experiment: Proinflammatory activity in C57BL/6J mouse plasma assessed as IL-1beta levels at 30 mg/kg, po by multiplex assay (reference value: 60 pg/ml); format: functional
# [10] = tested on: Cynomolgus monkey; experiment: Upregulation of Tlr7 expression in cynomolgus monkey plasma at 9 mg/kg, po after 24 hrs by Fluidigm RT-qPCR analysis (reference value: 1.8); format: functional, Macaca fascicularis
# [11] = tested on: Liver; experiment: Anti-inflammatory activity in C57BL/6J mouse liver assessed as IL-10 levels at 1 mg/kg, po by multiplex assay (reference value: 2 pg/g); format: functional
# Procedure, shortened: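 Mice (C57BL/6) got a single oral dose of 0.3–30 mg/kg in 20% HP-β-CD, in groups of 15. Three per group were sacrificed at 0.5, 1, 2, 4 or 7 h, and liver cytokines were measured by multiplex. Values were rounded to the nearest multiple of 5.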
# [12] = tested on: Cynomolgus monkey; experiment: Proinflammatory activity in cynomolgus monkey plasma assessed as IL-8 levels at 30 mg/kg, po after 24 hrs by Luminex assay (reference value: 430 pg/ml); format: functional, Macaca fascicularis
# [13] = AUC (0 to last) in C57BL/6J mouse liver at 1 mg/kg, po by LC-MS analysis; format: ADME, organism-based; conditions: in vivo
# Procedure, shortened: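 Healthy C57BL/6 mice were dosed once by mouth at 0.3, 1, 3, 10 or 30 mg/kg in 20% HP-β-CD, in groups of 15 per dose. Three mice per group were sacrificed at 0.5, 1, 2, 4 or 7 h, and plasma and liver compound levels were measured by LC–MS. Values were rounded to whole numbers.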
# [14] = target: T2, Toll-like receptor 7 (Homo sapiens); experiment: Agonist activity at human TLR7 expressed in HEK293 cells assessed as induction of receptor activation incubated for 6 hrs by NF-kappaB-luciferase reporter gene assay; format: cell-based
# Procedure, shortened: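 HEK cell-based assay using a wild-type TLR7 expression vector; a parallel TLR8 vector construct served for selectivity. Results are expressed as lowest effective concentration (LEC), averaged over independent experiments where determined two or more times. A separate HEK 293 cytotoxicity (TOX) assay gave CC50 alongside.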
# [15] = target: T1, TLR7 and TLR8 (Homo sapiens); experiment: Agonist activity at TLR7/8 in human PBMCs co-cultured with primary human hepatocytes infected with HBV genotype C for 12 days assessed as increase in IL-12p40 levels up to 5 uM measured after 42 days
# [16] = Stability in human hepatocytes assessed compound turnover at 1 uM after 60 mins; format: ADME, cell-based, Hepatocyte; conditions: read-out: Drug metabolism
# [17] = tested on: Plasma; experiment: Effect on cytokine profile in C57BL/6J mouse plasma assessed as IL-12p70 levels at 3 mg/kg, po by multiplex assay (reference value: 560 pg/ml); format: functional; procedure, shortened: as §1
# [18] = tested on: Cynomolgus monkey; experiment: Activation of monocytes in cynomolgus monkey plasma assessed as upregulation of MCP1 levels at 9 mg/kg, po after 24 hrs by Luminex assay (reference value: 385 pg/ml); format: functional, Macaca fascicularis
structure (smiles),measurement,setting,value
CCC[C@@H](CCO)Nc1nc(N)nc2c(F)cccc12,fold change (FC),[1],800
same,Activity,[2],695 pg/mL
same,Activity,[3],485 pg/mL
same,Activity,[4],2265 pg/g
same,Cp,[5],5.9 ng/mL
same,Activity,[6],430 pg/g
same,Activity,[7],Active
same,MEC,[8],0.25 µM
same,Activity,[9],70 pg/mL
same,fold change (FC),[10],3.5
same,Activity,[11],535 pg/g
same,Activity,[12],1840 pg/mL
same,AUClast,[13],148 ng·h/g
same,MEC,[14],0.15 µM
same,Activity,[15],Active
same,"metabolised at 1 h, 1 µM",[16],35%
same,Activity,[17],330 pg/mL
same,Activity,[18],8890 pg/mL
